# The full list was thinned out, with hits kept by preference.
# Myeloid diff MLP = induction of myeloid progenitor differentiation, primary screen, cell-based, flow cytometry, MLPCN library; ER-HoxA9 myeloid progenitors, lysozyme-GFP differentiation; calls only at 10 µM; 360,000 tested, 1% active; AID 624256, 2012;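 active means normalized GFP-positive differentiation at or above the plate's own cutoff, the solvent-only control mean plus 3 SD; inconclusive means no clear call, values can overlap the other calls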;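 further: cells exposed to compound for four days before flow analysis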
# Xi reactivation = activators of inactive X chromosome reactivation, primary screen, imaging, XiGFP fibroblasts, GFP high-content imaging, set 2. XiGFP mouse fibroblasts, % GFP-positive cells imaging, 3 d; cells co-treated with 5-aza-dC sensitizer; scaled so ellipticine positive control = 100%. activation, % at 7.58 µM. 360,000 tested, 0.055% active;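 active means mean normalized replicate activation at least 10% and every replicate at or above 10%; inconclusive means only one of the two criteria met; inactive means mean below 10% and not all replicates reach 10%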;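 further: 0% = median of on-plate neutral control wells and 100% = ellipticine 6 µM median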
#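 Assay system: SV40-immortalized XiGFP fibroblast cells, line 68-5-11; buffer or medium: DMEM plus 5-aza-dC sensitizer; compound: one concentration, pinned; timing: compounds 3 days, fix/stain 15 min at room temperature; benchmarks: positive control ellipticine, 6 µM final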
# ABCB6 inh 2 = ABCB6 transporter inhibitors, primary screen, K562-ABCB6 cells, flow cytometry, MLPCN library. ATP-binding cassette sub-family B member 6 (Homo sapiens), Q9NP58. K562-ABCB6 porphyrin accumulation, 1 h; hits give low values. fluorescence ratio to DMSO, % at 10 µM. 360,000 tested, 0.19% active. AID 602162, 2011;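 active means fluorescence ratio to DMSO below 75%, the collection mean minus 3 SD; inconclusive means too few cells collected in the well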;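 further: signal is porphyrin accumulated inside mitochondria; 100% equals median channel fluorescence of DMSO control wells; lower ratio means ABCB6 inhibition with less porphyrin fluorescence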
# Target sequence (Q9NP58 whole entry, looked up): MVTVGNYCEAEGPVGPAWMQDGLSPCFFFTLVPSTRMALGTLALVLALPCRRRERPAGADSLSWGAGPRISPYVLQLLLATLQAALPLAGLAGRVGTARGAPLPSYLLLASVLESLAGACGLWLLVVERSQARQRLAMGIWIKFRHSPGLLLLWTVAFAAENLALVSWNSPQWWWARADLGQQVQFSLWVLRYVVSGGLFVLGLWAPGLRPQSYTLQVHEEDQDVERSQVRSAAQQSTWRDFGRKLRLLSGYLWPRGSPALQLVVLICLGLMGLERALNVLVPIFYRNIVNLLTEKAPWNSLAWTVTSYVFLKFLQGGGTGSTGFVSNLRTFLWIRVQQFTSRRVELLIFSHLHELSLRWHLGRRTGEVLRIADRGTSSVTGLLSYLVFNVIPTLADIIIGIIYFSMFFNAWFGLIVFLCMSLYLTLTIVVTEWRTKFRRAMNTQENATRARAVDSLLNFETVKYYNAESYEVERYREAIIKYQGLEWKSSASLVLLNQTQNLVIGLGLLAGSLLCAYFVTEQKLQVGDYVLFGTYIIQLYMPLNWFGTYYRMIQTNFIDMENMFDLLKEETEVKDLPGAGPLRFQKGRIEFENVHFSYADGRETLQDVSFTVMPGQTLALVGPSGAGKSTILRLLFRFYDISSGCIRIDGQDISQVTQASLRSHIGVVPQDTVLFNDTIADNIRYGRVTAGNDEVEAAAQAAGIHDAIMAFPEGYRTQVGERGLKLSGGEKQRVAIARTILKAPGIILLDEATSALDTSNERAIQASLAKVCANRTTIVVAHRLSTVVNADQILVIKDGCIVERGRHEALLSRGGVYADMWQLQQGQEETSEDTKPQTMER
# Myeloid diff = inducers of myeloid progenitor differentiation, confirmation, cell-based, GFP/Mac1 flow cytometry, cherry pick 01. shares compounds with Myeloid diff MLP. ER-HoxA9 myeloid progenitors, GFP/Mac1 double-positive flow. calls only. 2,300 tested, 2% active. AID 651706, 2012;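 active means share of green or green-and-red cells above 9 and 9% in run 1 or 4 and 3% in run 2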
# GFP autofluor = compound fluorescence in myeloid differentiation counter-screen; ER-HoxA9 myeloid progenitors, no estrogen, GFP autofluorescence flow cytometry; vehicle wells 0%, positive control 100%; shares compounds with Myeloid diff MLP; fluorescence response, % (no concentration beside the values); AID 651707; 2,300 tested, 7.4% active;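 active means over 5% cells positive for green fluorescent reporter, or over 2% positive for both it and APC stain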;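 further: range taken on the double positive population between DMSO and positive control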
# Starred values were filed as active, the others as inactive; i = inactive; ? = inconclusive; . = no result given; + = active, no number.
SMILES,Myeloid diff MLP,Xi reactivation,ABCB6 inh 2,Myeloid diff,GFP autofluor
O=C(Nc1ccccc1F)N1CC(=O)N2[C@@H](CO)[C@H](c3ccc(C#Cc4ccccc4)cc3)[C@@H]2C1,.,0.1,.,.,.
Cc1ccc(NC(=O)C2CCCN(C3=NS(=O)(=O)c4ccccc43)C2)c(O)c1 (stereo not given),+,0.0,98.0,i,20.8*
COc1cc(/C=C(/C#N)c2nc(-c3cc4ccccc4oc3=O)cs2)cc([N+](=O)[O-])c1O,.,0.1,.,.,.
O=C(NC1CCN(Cc2ccccc2)CC1)C1CCN(c2nnc(-n3cccc3)s2)CC1,?,0.1,99.0,.,.
CC(C)(C)c1ccc(S(=O)(=O)NC(=O)C2(C)CCN2C(=O)Cc2ccccc2Cl)cc1 (stereo not given),i,-0.1,85.0,.,.
Cc1ccc(-n2nc3ccc(N)cc3n2)c(C)c1,i,0.0,119.0,.,.
CCc1nc(SCC(=O)Nc2cc(C)on2)c2c(C)c(C)sc2n1,i,.,106.0,.,.
CC(=NNC(=O)c1cccc(S(=O)(=O)N2CCCC2)c1)c1ccccc1,i,0.0,94.0,.,.
COc1ccc2cc(C(C)c3nc4ccccc4c(=O)n3N)ccc2c1 (stereo not given),+,-0.1,88.0,i,0.3
Cc1noc(C)c1NC(=O)Nc1ccc2c(c1)C(=O)N([C@H](C)CO)C[C@@H](C)[C@H](CN(C)Cc1ccncc1)OCCCC[C@H](C)O2,.,0.2,.,.,.
Cc1cc(F)ccc1S(=O)(=O)Nc1ccc(C(=O)N2CCCCC2)cc1,i,0.0,92.0,.,.
CCCCCCC(=O)NNC(=O)c1c(O)c2ccccc2n(CC)c1=O,i,0.0,91.0,.,.
COc1ccc(Br)cc1CN(C)C(=O)C1=CC=CN2CCS(=O)(=O)N=C12,i,0.1,84.0,i,0.0
C[C@@H]1CN([C@H](C)CO)C(=O)Cc2cc(NS(C)(=O)=O)ccc2O[C@H]1CN(C)Cc1ccc2c(c1)OCO2,.,-1.1,.,.,.
C[C@@H]1CN([C@@H](C)CO)C(=O)Cc2cc(NS(=O)(=O)c3cccs3)ccc2O[C@H]1CN(C)Cc1ccc(Cl)c(Cl)c1,.,-0.1,.,.,.
C=CCn1c(Cc2cccs2)nnc1SCC(=O)NC1CC1,i,-0.1,101.0,.,.
O=C(C[C@@H]1C[C@H]2c3cc(NC(=O)Nc4ccc(C(F)(F)F)cc4)ccc3O[C@H]2[C@@H](CO)O1)NCc1ccc(Cl)cc1,.,0.1,.,.,.
CC(C)NC(=O)N(C)C[C@@H]1Oc2ncccc2C(=O)N(C)C[C@@H]1C,.,0.3,.,.,.
Cc1nn(-c2ccccc2)c2sc(C(=O)NNC(=O)COc3ccccc3)cc12,+,.,98.0,i,0.0
CC(C)NC(=O)Nc1ccc2c(c1)CC(=O)N([C@@H](C)CO)C[C@@H](C)[C@@H](CN(C)S(=O)(=O)c1cccs1)O2,.,0.0,.,.,.
COc1ccc(CN(C)C[C@@H]2Oc3ccc(NS(=O)(=O)c4cn(C)cn4)cc3C(=O)N([C@H](C)CO)C[C@H]2C)cc1,.,0.2,.,.,.
O=C(NCc1ccccc1)[C@H]1[C@H](CO)[C@H]2Cn3c(ccc(/C=C/c4ccccc4)c3=O)[C@@H]1N2CC1CC1,.,0.3,.,.,.
CC1CCN(C(=S)Nc2cccc(S(=O)(=O)N(C)C)c2)CC1,+,0.0,i,i,0.3
C[C@H]1CN([C@@H](C)CO)C(=O)c2cccc(NS(=O)(=O)c3cccs3)c2O[C@H]1CN(C)S(=O)(=O)c1cccs1,.,-0.1,.,.,.
C[C@H]1CCCCO[C@@H](CN(C)Cc2ccc(C(F)(F)F)cc2)[C@@H](C)CN([C@@H](C)CO)C(=O)c2cc(NC(=O)Cc3ccccc3)ccc2O1,.,-0.1,.,.,.
SMILES,Myeloid diff MLP,Xi reactivation,ABCB6 inh 2,Myeloid diff,GFP autofluor
Cc1cc(Cl)ccc1OCC(=O)Nc1cccc(S(=O)(=O)NC2=NCCCCC2)c1,+,0.1,101.0,i,0.8
CC(=O)N1CC(=O)N2[C@H](C1)[C@H](c1ccc(-c3ccncc3)cc1)[C@@H]2CO,.,0.5,.,.,.
Cc1nn(-c2ccccc2)c2sc(C(=O)NNC(=O)COc3cccc4ccccc34)cc12,i,.,98.0,.,.
Cc1ccc(S(=O)(=O)NCC[C@@H]2CC[C@H](NC(=O)c3cccc(F)c3)[C@H](CO)O2)cc1,.,0.1,.,.,.
CC1(C)Cn2c(nnc2-c2cccc(O)c2)S1,+,.,105.0,i,0.0
N#Cc1c(C(F)(F)F)cc(-c2ccc(Cl)c(Cl)c2)nc1SCCN1CCOCC1,i,.,144.0,.,.
C[C@@H]1CN([C@@H](C)CO)C(=O)c2cc(NS(=O)(=O)c3ccc(F)cc3)ccc2O[C@H]1CN(C)C(=O)Nc1ccc(C(F)(F)F)cc1,.,-1.0,.,.,.
CCCN1C[C@H](C)[C@@H](OC)CN(C)C(=O)c2ccc(NC(=O)Nc3ccccc3F)cc2OC[C@H]1C,.,-0.5,.,.,.
COc1ccc2c3c(n(C)c2c1)[C@H](CO)N(C(=O)c1ccccn1)CC31CCN(C)CC1,.,0.2,.,.,.
CC(=O)Nc1cc(-c2cccc(NS(C)(=O)=O)c2)cn2c(-c3cccc(C(F)(F)F)c3)cnc12,i,-0.1,101.0,.,.
CCN(CC)c1ccc(C=NNc2ccc([N+](=O)[O-])cn2)cc1,+,0.0,345.0,i,12.9*
COc1ccc2[nH]c3c(c2c1)[C@@H]1CCN2C(=O)CCC[C@H](C3)[C@H]12,+,0.0,106.0,i,0.0
CCOC(=O)c1ccc(N=c2sc(C(=O)OC)cc(=O)n2Cc2ccco2)cc1,i,0.0,100.0,.,.
CCOC(=O)c1c(C)n(C)c2ccc(OCC(O)Cn3nc(C)cc3C)cc12 (stereo not given),i,.,93.0,.,.
COc1cccc(NC(=O)Nc2ccc3c(c2)C(=O)N(C)C[C@@H](OC)[C@@H](C)CN(CC2CC2)[C@H](C)CO3)c1,.,-0.1,.,.,.
C[C@@H]1CN([C@@H](C)CO)C(=O)c2cc(C#Cc3cccnc3)cnc2O[C@@H]1CN(C)C(=O)CC1CC1,.,0.0,.,.,.
CCOC(=O)N1CCN(C(=O)c2ccc(Cn3c(=S)[nH]c4cc(OCC)c(OCC)cc4c3=O)cc2)CC1,+,0.0,98.0,i,0.0
CO[C@H]1CN(C)C(=O)c2cc(NC(=O)C3CCC3)ccc2OC[C@@H](C)N(Cc2ccncc2)C[C@H]1C,.,-0.4,.,.,.
COc1cccc(NC(=O)N[C@@H]2C=C[C@H](CC(=O)N3CCOCC3)O[C@@H]2CO)c1,.,0.0,.,.,.
CC[n+]1c(/C=C/Nc2ccccc2)sc2ccccc21,i,.,278.0,.,.
Cc1cc2nc(/N=C(\N)NC(=O)C(C)C)nc(C)c2cc1C,i,0.0,99.0,i,0.0
C[C@H](CO)N1C[C@H](C)[C@@H](CN(C)Cc2ccc3cccnc3c2)OCc2cn(nn2)CCCC1=O,.,-0.2,.,.,.
Cc1ccc(S(=O)(=O)N(C)C[C@@H]2Oc3ccc(NS(=O)(=O)c4ccccc4)cc3CC(=O)N([C@@H](C)CO)C[C@@H]2C)cc1,.,-1.2,.,.,.
CC1=[N+](CC(=O)c2ccccc2)CCn2cccc21,+,-0.1,117.0,i,1.1
CN1CCN(S(=O)(=O)c2ccc(NC(=S)NC(=O)c3ccccc3)cc2)CC1,+,.,103.0,i,0.0
Cc1ccnc(S(=O)(=O)Cc2ccc([N+](=O)[O-])cc2)n1,i,0.1,101.0,i,0.0
